Reference: article PMC6044994 (ACS Omega, 2018)
In brackets after ≈: the same amount, converted by molar mass. Where two headings read alike, the source gives them in different places.

Tests used:
[1] = tested on: multidrug-resistant E. coli strains MRA11, MRC17, MRAE33; experiment: Synergistic study with CIP, checkerboard method; format: cell-based, Escherichia coli; details: for MIC: Escherichia coli
E. coli [2] = experiment: CFU count of bacterial cells post treatment; format: cell-based, Escherichia coli; details: treated bacterial cells
[3] = tested on: multidrug-resistant E. coli strains; format: cell-based, Escherichia coli; details: for inhibition at 1024 µg/mL: Escherichia coli
[4] = tested on: human red blood cells (hRBCs); experiment: Hemolytic assay; format: cell-based
Procedure, shortened: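 Erythrocytes from healthy donors (EDTA) pelleted at 2000 rpm for 10 min at 20 °C and washed three times in PBS. Made to a 10% suspension, diluted 1:10, then mixed 1:1 with test compound in PBS (gradient 1000–7.8 μg/mL). Incubated 1 h at 37 °C and centrifuged; supernatant A450 used to calculate % hemolysis.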

S. pneumoniae [5] = experiment: CFU count of bacterial cells post treatment; format: cell-based, Streptococcus pneumoniae; details: treated bacterial cells
S. pneumoniae biofilm [6] = experiment: Anti-biofilm activity by XTT reduction assay; format: cell-based; details: Streptococcus pneumoniae, read-out: inhibition of biofilm formation (XTT)
Procedure, shortened: (§1)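 Biofilm grown in tryptic soy broth from 5 × 10^5 CFU/mL inocula with 2-fold serial dilutions of test compound (7.812–1000 μg/mL), 37 °C for 24 h, static. Nonadherent cells removed by PBS wash.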

G. mellonella larvae [7] = experiment: In vivo toxicity, larval viability; design: species or system Galleria mellonella; details: up to 2.5 mg/mL
S. pneumoniae biofilm [8] = experiment: Anti-biofilm activity by crystal violet assay; format: cell-based; details: Streptococcus pneumoniae, read-out: inhibition of biofilm formation (crystal violet)
S. pneumoniae cells = experiment: TEM analysis of cell morphology; format: cell-based, Streptococcus pneumoniae; details: MIC concn, 1 h
Procedure, shortened: (§2)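 Cells standardized to A600 ≈ 0.1 and exposed 1 h to test compound: E. coli at 62.5 or 125 μg/mL, S. pneumoniae at 125 μg/mL. Washed in PBS, fixed overnight in 2.5% glutaraldehyde (phosphate/MgCl2 buffer, pH 6.5). Postfixed 2 h in 2% OsO4, stained en bloc with 1% uranyl acetate, ethanol-dehydrated, Epon-embedded (60 °C, 48 h). Ultrathin sections imaged by TEM.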

E. coli biofilm [9] = experiment: Anti-biofilm activity by XTT reduction assay; format: cell-based; details: Escherichia coli, read-out: inhibition of biofilm formation (XTT)
Procedure, shortened: as §1

[10] = Cytotoxicity by MTT assay; format: cell-based, human; details: human, HEK293 cells
HEK293 cells = experiment: Cytotoxicity by MTT assay; format: cell-based, human; details: HEK293, up to 100 μg/mL concentration
E. coli [11] = experiment: Growth kinetic studies; format: cell-based, Escherichia coli; details: for time at which growth was observed (lag phase): sub-MIC concentration
Procedure, shortened: (§3)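 Fresh cultures grown 12 h at 37 °C, then about 2 × 10^6 cells/mL inoculated into 50 mL nutrient broth. […] Shaken at 37 °C, 160 rpm. Samples taken every 2 h from 0 to 22 h, with OD600 plotted against time.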

E. coli biofilm [12] = experiment: Anti-biofilm activity by crystal violet assay; format: cell-based; details: Escherichia coli, read-out: inhibition of biofilm formation (crystal violet)
S. pneumoniae (MTCC 655) = experiment: In vitro antibacterial activity, broth dilution; format: cell-based; details: Streptococcus pneumoniae, MTCC655
S. pneumoniae [13] = experiment: Growth kinetic studies; format: cell-based, Streptococcus pneumoniae; details: for time at which growth was observed: S. pneumoniae
Procedure, shortened: as §3

G. mellonella larvae [14] = experiment: In vivo toxicity, hemocyte density of larvae; design: species or system Galleria mellonella; details: 2.5 mg/mL, 24 h
Procedure, shortened: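 Three larvae injected with 20 μL of test compound at 1.25 or 2.5 mg/mL and kept 24 h at 30 °C in the dark. Hemolymph collected from the anterior end and diluted 1 in 10 in cold PBS with 0.37% 2-mercaptoethanol. Hemocytes counted on a hemocytometer and density back-calculated.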

E. coli (ATCC 25922) = experiment: In vitro antibacterial activity, broth dilution; format: cell-based; details: Escherichia coli, ATCC25922
E. coli cells = experiment: TEM analysis of cell morphology; format: cell-based, Escherichia coli; details: MIC concn, 1 h
Procedure, shortened: as §2

[15] = read-out: MIC alone, E. coli MRA11
[16] = read-out: MIC alone, E. coli MRAE33
[17] = read-out: MIC alone, E. coli MRC17
[18] = E. coli MRA11, in combination with CIP
[19] = E. coli MRA11, test compound in combination with CIP
[20] = E. coli MRAE33, in combination with CIP
[21] = E. coli MRAE33, test compound in combination with CIP
[22] = E. coli MRC17, in combination with CIP
[23] = E. coli MRC17, test compound in combination with CIP
[24] = read-out: % inhibition of growth, E. coli MRA11, at 1024 μg/mL (MIC)
[25] = read-out: % inhibition of growth, E. coli MRAE33, at 1024 μg/mL (MIC)
[26] = read-out: % inhibition of growth, E. coli MRC17, at 1024 μg/mL (MIC)

Structure (SMILES)	MIC [1, 15] [µg/mL]	MIC [1, 16] [µg/mL]	MIC [1, 17] [µg/mL]	CFUs E. coli (E. coli [2])	cell lysis ([4]; 200 μg/mL) [%]	CFUs S. pneumoniae (S. pneumoniae [5])	FICI [1, 18]	mode of interaction [1, 18]	MIC in combination [1, 19] [µg/mL]	FICI [1, 20]	mode of interaction [1, 20]	MIC in combination [1, 21] [µg/mL]	FICI [1, 22]	mode of interaction [1, 22]	MIC in combination [1, 23] [µg/mL]	inhibition at 250 µg/mL (S. pneumoniae biofilm [6]) [%]	viability of the larvae (G. mellonella larvae [7])	inhibition at 250 µg/mL (S. pneumoniae biofilm [8]) [%]	inhibition at 1024 µg/mL [3, 24] [%]	inhibition at 1024 µg/mL [3, 25] [%]	further results
O=C(O)c1cn(C2CC2)c2cc(N3CCNCC3)c(F)cc2c1=O [CIP, Ciprofloxacin, reference compound]	128	2	128	2.0 × 10^4	0.8	5.0 × 10^3															MIC in combination ([1]; E. coli MRA11, CIP in combination with 5e): 2 µg/mL; MIC in combination ([1]; E. coli MRA11, CIP in combination with 5u): 16 µg/mL; MIC in combination ([1]; E. coli MRAE33, CIP in combination with 5e): 2 µg/mL; MIC in combination ([1]; E. coli MRAE33, CIP in combination with 5u): 2 µg/mL; MIC in combination ([1]; E. coli MRC17, CIP in combination with 5e): 2 µg/mL; MIC in combination ([1]; E. coli MRC17, CIP in combination with 5u): 64 µg/mL; % inhibition of growth ([3]; multidrug-resistant E. coli strains, at a concentration lower than those of the compounds): ~100%
Cc1ccc(C(C)C)cc1OCc1cn(-c2ccc(C(=O)O)cc2)nn1 [Compound 5e, 4-(4-((5-Isopropyl-2-methylphenoxy)methyl)-1H-1,2,3-triazol-1-yl)benzoic Acid]	1020	1020	1020	2.5 × 10^4	9	7.8 × 10^3	0.03	synergistic (Synergy and antagonism were defined by FICI ≤ 0.5 and >4, respectively)	16	1.02	indifferent (indifferent was defined by 1 < FICI ≤ 4)	16	0.03	synergistic (Synergy and antagonism were defined by FICI ≤ 0.5 and >4, respectively)	16	92.3	not affected	93.4	> 95	86	inhibition at 1024 µg/mL [3, 26]: 79%; effect on cell morphology (TEM) (S. pneumoniae cells): significantly damaged the cell wall; inhibition at 125 µg/mL (E. coli biofilm [9]): 95.2%; viability at 48 h, 50 μg/mL [10]: > 75%; viability at 48 h, 200 μg/mL [10]: > 50%; cytotoxicity (HEK293 cells): did not show significant cytotoxicity; time at which growth was observed (lag phase) (E. coli [11]; E. coli): approximately 6 h; growth of E. coli (E. coli [11]; MIC and 2MIC concentrations, up to 22 h of incubation): no significant growth; inhibition at 125 µg/mL (E. coli biofilm [12]): 94.3%; MIC (S. pneumoniae (MTCC 655)): 125 µg/mL (≈ 356 µM); growth of S. pneumoniae (S. pneumoniae [13]; sub-MIC concentration (62.5 μg/mL)): effectively inhibited the growth; hemocyte density of the larvae (G. mellonella larvae [14]): not significantly affected; cell lysis ([4]; 600 μg/mL): 22%; MIC (E. coli (ATCC 25922)): 62.5 µg/mL (≈ 178 µM); effect on cell morphology (TEM) (E. coli cells): significantly damaged the cell wall
O=C(O)c1ccc(-n2cc(COC3=CC(=O)c4ccccc4C3=O)nn2)cc1 [Compound 5u, 4-(4-((1,4-Dioxo-1,4-dihydronaphthalen-2-yloxy)methyl)-1H-1,2,3-triazol-1-yl)benzoic Acid]	1020	1020	1020	2.7 × 10^4	9	6.0 × 10^3	0.62	partially synergistic (Partially synergistic was denoted by 0.5 > FICI < 1)	512	1.02	indifferent (indifferent was defined by 1 < FICI ≤ 4)	16	1.50	indifferent (indifferent was defined by 1 < FICI ≤ 4)	1024	100	not affected	98.3	> 90	~100	inhibition at 1024 µg/mL [3, 26]: ~100%; effect on cell morphology (TEM) (S. pneumoniae cells): significantly damaged the cell wall; inhibition at 250 µg/mL (E. coli biofilm [9]): 92.3%; viability at 48 h, 50 μg/mL [10]: > 75%; viability at 48 h, 200 μg/mL [10]: > 50%; cytotoxicity (HEK293 cells): did not show significant cytotoxicity; time at which growth was observed (E. coli [11]; E. coli, MIC concentration): 9 h; time at which growth was observed (lag phase) (E. coli [11]; E. coli): 6 h; inhibition at 250 µg/mL (E. coli biofilm [12]): 77.3%; MIC (S. pneumoniae (MTCC 655)): 125 µg/mL (≈ 333 µM); time at which growth was observed (S. pneumoniae [13]; MIC concentration): 9 h; time at which growth was observed (S. pneumoniae [13]; sub-MIC concentration): 8 h; hemocyte density of the larvae (G. mellonella larvae [14]): not significantly affected; cell lysis ([4]; 600 μg/mL): 12%; MIC (E. coli (ATCC 25922)): 125 µg/mL (≈ 333 µM); effect on cell morphology (TEM) (E. coli cells): significantly damaged the cell wall
